High-throughput results from PubChem.
A selection: hits, their analogues and other compounds. The true share with any hit is near 1.6%.
RAD54 inh = RAD54 (human) branch migration inhibition; Q92698; RAD54 Holliday junction branch migration, FAM/BHQ fluorescence; inhibition, % at 10.4 µM; hit rate 0.14% among 360,000;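 active = mean normalized replicate activity at least 40 and at least half of replicates scoring 40 or more; inconclusive = only one of the two criteria met; inactive = mean below 40 and under half of replicates reaching 40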;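 also: inhibitors cause a drop in the FAM fluorescence signal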
FID counter = counter-screen for HCV NS3 helicase inhibitors: DNA intercalator displacement; DNA fluorescent intercalator displacement, fluorescence; inhibition, % at 7.9 µM; hit rate 0.17% among 290,000; AID 1845; in the data active = inhibition above about 37%;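 also: higher means more ethidium bromide displaced from hairpin DNA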
Neddyl block = blocks human cullin neddylation. AID 651699. calls only at 25 µM. hit rate 0.58% among 360,000. P61081+Q13564. TR-FRET cullin neddylation, biochemical; in the data active = inhibition above about 36%
Apaf-1 inh = blocks human Apaf-1 apoptosome activity. AID 489030. hit rate 0.71% among 330,000. O14727. inhibition, % at 20 µM. reconstituted apoptosome caspase-3 activity, DEVD-Rh110 fluorescence; active = inhibition of at least 40% at 20 µM
Target sequence (O14727 whole entry, looked up): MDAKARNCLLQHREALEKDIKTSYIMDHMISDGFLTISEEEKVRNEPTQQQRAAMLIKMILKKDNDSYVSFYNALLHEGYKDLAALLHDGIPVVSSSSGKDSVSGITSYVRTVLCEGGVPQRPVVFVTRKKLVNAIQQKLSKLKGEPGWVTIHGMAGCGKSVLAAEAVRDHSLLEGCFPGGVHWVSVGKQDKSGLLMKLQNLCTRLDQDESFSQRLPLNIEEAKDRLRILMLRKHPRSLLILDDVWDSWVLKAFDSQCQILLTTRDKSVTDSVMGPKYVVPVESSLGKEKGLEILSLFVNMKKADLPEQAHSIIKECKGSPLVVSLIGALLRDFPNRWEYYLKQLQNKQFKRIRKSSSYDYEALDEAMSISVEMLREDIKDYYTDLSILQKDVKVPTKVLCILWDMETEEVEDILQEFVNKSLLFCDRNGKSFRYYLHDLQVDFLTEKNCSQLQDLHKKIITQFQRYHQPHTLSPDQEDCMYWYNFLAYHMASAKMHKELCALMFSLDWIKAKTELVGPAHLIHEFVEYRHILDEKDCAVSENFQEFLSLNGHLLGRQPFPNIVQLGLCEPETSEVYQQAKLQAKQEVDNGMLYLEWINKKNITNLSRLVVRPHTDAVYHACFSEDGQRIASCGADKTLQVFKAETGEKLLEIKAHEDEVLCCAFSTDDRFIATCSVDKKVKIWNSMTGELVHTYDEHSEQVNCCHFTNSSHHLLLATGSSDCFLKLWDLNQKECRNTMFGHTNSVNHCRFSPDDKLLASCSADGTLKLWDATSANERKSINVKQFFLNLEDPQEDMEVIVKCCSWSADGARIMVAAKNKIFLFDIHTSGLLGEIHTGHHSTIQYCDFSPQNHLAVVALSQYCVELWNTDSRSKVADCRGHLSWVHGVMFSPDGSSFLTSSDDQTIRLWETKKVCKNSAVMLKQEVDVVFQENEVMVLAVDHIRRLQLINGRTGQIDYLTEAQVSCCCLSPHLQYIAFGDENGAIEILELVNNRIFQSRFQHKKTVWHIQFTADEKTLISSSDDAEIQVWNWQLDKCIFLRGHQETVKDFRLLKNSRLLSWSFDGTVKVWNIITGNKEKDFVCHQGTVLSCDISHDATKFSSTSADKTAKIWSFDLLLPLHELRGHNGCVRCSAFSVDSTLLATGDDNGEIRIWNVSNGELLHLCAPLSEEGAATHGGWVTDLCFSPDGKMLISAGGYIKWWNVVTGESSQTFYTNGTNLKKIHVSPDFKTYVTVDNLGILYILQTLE
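Material: reconstituted apoptosome with Apaf-1, cytochrome c, caspase-9, procaspase-3, dATP. Technique: Rh110 fluorescence intensity. Buffer or medium: pH 7.5 Hepes buffer with CHAPS, BSA, DTT. Times: 30 min plus 50 min, RT.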
UBC13 polyUb = blocks human UBC13 polyubiquitin chain formation; P61088; TR-FRET; inhibition, % at 20 µM; hit rate 0.47% among 330,000; AID 485273; in the data active = inhibition above about 45%, passing the limit was not always enough; inconclusive = no clear call, values can overlap the other calls
RAD52 inh = RAD52 (human) annealing inhibition. P43351. recombinant RAD52 DNA annealing, FRET fluorescence. inhibition, % at 18.7 µM. hit rate 0.46% among 360,000. AID 651710;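 active = every replicate showing at least 50% inhibition; inconclusive = mean inhibition at least 50% but not in every replicate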
Rad54 DNA ctr = binds DNA, flagging false Rad54 inhibitor hits. shares compounds with RAD54 inh. AC50, µM (top dose mostly 35 µM). Acridine orange-DNA displacement, fluorescence polarization, 20 min. hit rate 8% among 460. AID 651673;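 active = signal drop giving an AC50 within twice the top valid tested concentration of each sample, actives reach about 35 µM in these data; inactive = activity opposite to expected, plus the rest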;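 also: polarization loss reports compound binding to salmon sperm DNA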
Of the large screens only hits and unclear results are named; the others gave an inactive call (follow-up assays come after a bar, where shown).

CCCNc1nc2nc3ccccn3c(=O)c2cc1C(=O)NCCN1CCOCC1	RAD54 inh inconclusive, FID counter 40 (not shown: Neddyl block) | Rad54 DNA ctr inactive
Cc1ccc(C(=O)N/C(=C/c2ccc(-c3cc(C(F)(F)F)ccc3Cl)o2)C(=O)NCc2cccnc2)cc1	Neddyl block active (not shown: RAD52 inh)
Cc1ccc(-c2nc(NCCCO)c3ccccc3n2)cc1	RAD54 inh inconclusive | Rad54 DNA ctr inactive
Cc1cc(=O)oc2cc(OC(C)C(=O)O)c(Cl)cc12 (stereo not drawn)	none (no result: RAD52 inh)
Cn1c(NCCN2CCCC2)nc2cc(-c3ccsc3)sc2c1=O	RAD54 inh 58 (no result: FID counter, Apaf-1 inh, UBC13 polyUb) | Rad54 DNA ctr inactive
CCC(=O)Nc1ccc2c(c1)C(=O)N(C)[C@@H]1CC[C@@H](CC(=O)N3CCc4ccccc4C3)O[C@@H]1CO2	none (no result: FID counter, Neddyl block, Apaf-1 inh, UBC13 polyUb)
COc1cccc2sc3ccc(NCCC4CCCN4C)cc3c(=O)c12 (stereo not drawn)	RAD54 inh 61 | Rad54 DNA ctr inactive
Cc1c(CN(C)C)c2c(n1C)C(=O)c1ccc(Br)cc1-2	RAD54 inh 71 (no result: RAD52 inh) | Rad54 DNA ctr inactive
COc1ccc2c(=O)c3ccccc3oc2c1	none
CCOc1cc(CNCCO)cc(Br)c1OCc1ccc(Cl)cc1	FID counter 38 (no result: RAD52 inh)
C(=C/c1nccc2c1[nH]c1ccccc12)/c1ccc2c(c1)OCO2	RAD54 inh 59 (not shown: Neddyl block, Apaf-1 inh, UBC13 polyUb) | Rad54 DNA ctr inactive
CN1CCCCN2[C@H](CO)[C@H](c3ccc(C#Cc4ccccc4F)cc3)[C@H]2C1	RAD52 inh 69 (no result: FID counter, Neddyl block, Apaf-1 inh, UBC13 polyUb)
C[C@H](O)C#Cc1cnc2c(c1)C(=O)N([C@@H](C)CO)C[C@H](C)[C@@H](CN(C)Cc1ccc(-c3ccccc3)cc1)O2	none (no result: FID counter, Neddyl block, Apaf-1 inh, UBC13 polyUb)
CC(C)NC(=O)N1[C@H](CO)[C@@H](c2ccc(C#CC3CC3)cc2)[C@@H]1C#N	none (no result: FID counter, Neddyl block, Apaf-1 inh, UBC13 polyUb)
C/C=C/c1ccc2c(c1)O[C@@H](CN(C)C(=O)CC)[C@@H](C)CN([C@@H](C)CO)S2(=O)=O	none (no result: FID counter, Neddyl block, Apaf-1 inh, UBC13 polyUb)
COc1ccc2[nH]c(C(=O)O)c(NS(=O)(=O)c3ccc(C)cc3C)c2c1	Neddyl block active
O=[n+]1cc(-c2ccccc2)n([O-])c2c1CCCCC2	none (no result: RAD54 inh)
CCOc1nc(-c2ccc(Cl)cc2)nc2ccccc12	none (no result: RAD54 inh, RAD52 inh)
Cc1ccc(-n2nc(C)c3c(C(=O)OCC(=O)N(C)C4CCS(=O)(=O)C4)cc(-c4ccccc4)nc32)cc1 (stereo not drawn)	none (not shown: RAD54 inh, Neddyl block, RAD52 inh)
CCCNC(=O)N[C@@H]1C=C[C@H](CC(=O)NC2CCCCC2)O[C@@H]1CO	none (no result: FID counter, Neddyl block, Apaf-1 inh, UBC13 polyUb)
COc1ccc(Cn2nnnc2CN(CCCN2CCOCC2)Cc2cc3cc(OC)ccc3[nH]c2=O)cc1	none (no result: RAD54 inh)
C[C@H]1CN([C@@H](C)CO)S(=O)(=O)c2ccc(/C=C/c3ccccc3)cc2O[C@H]1CN(C)C(=O)c1ccncc1	none (no result: FID counter, Neddyl block, Apaf-1 inh, UBC13 polyUb)
c1ccc(-c2nc(NCCCN3CCOCC3)c3ccccc3n2)cc1	RAD54 inh inconclusive, FID counter 55, UBC13 polyUb inconclusive (no result: RAD52 inh) | Rad54 DNA ctr inactive
C[C@@H]1CN([C@H](C)CO)C(=O)c2cc(NS(=O)(=O)c3cn(C)cn3)ccc2O[C@@H](C)CCCCO[C@@H]1CN(C)S(=O)(=O)c1cccs1	none (no result: FID counter, Neddyl block, Apaf-1 inh, UBC13 polyUb)
Cc1nn(C)cc1NC(=O)c1cc2nc(-c3ccco3)cc(C(F)(F)F)n2n1	none
CC(C)c1cn(CC[C@H]2CC[C@H](NC(=O)C3CCC3)[C@@H](CO)O2)nn1	none (no result: FID counter, Neddyl block, Apaf-1 inh, UBC13 polyUb)
O=C(C[C@@H]1CC[C@@H](NS(=O)(=O)c2ccc(F)cc2)[C@H](CO)O1)NC1CCCCC1	none (no result: FID counter, Neddyl block, Apaf-1 inh, UBC13 polyUb)
COc1ccccc1-c1cn(CC[C@H]2CC[C@@H](NS(=O)(=O)c3ccccc3C)[C@H](CO)O2)nn1	none (no result: FID counter, Neddyl block, Apaf-1 inh, UBC13 polyUb)
CN(C)C(=O)[C@@H]1[C@@H](CO)[C@@H]2Cn3c(ccc(/C=C/c4ccccc4)c3=O)[C@@H]2N1C(=O)c1cccnc1	none (no result: FID counter, Neddyl block, Apaf-1 inh, UBC13 polyUb)
CC1(C)Cc2c(sc(NC(=O)c3ccc(C(=O)c4ccccc4)cc3)c2C#N)C(C)(C)N1	FID counter 38
CCOC(=O)Nc1c2ccccc2nc2ccccc12	RAD54 inh 57 (not shown: Neddyl block) | Rad54 DNA ctr inactive
Cc1noc(C)c1S(=O)(=O)Nc1ccc2c(c1)C(=O)N([C@H](C)CO)C[C@@H](C)[C@@H](CN(C)Cc1ccncc1)OCCCC[C@H](C)O2	none (no result: FID counter, Neddyl block, Apaf-1 inh, UBC13 polyUb)
CCCN(CCC)CCCNC(=O)c1cc2cc3ccc(OC)cc3nc2o1	RAD54 inh inconclusive, FID counter 37 (no result: RAD52 inh) | Rad54 DNA ctr inactive
C[C@@H]1CCCCO[C@H](CN(C)C(=O)CCCN(C)C)[C@@H](C)CN([C@@H](C)CO)C(=O)c2cc(N(C)C)ccc2O1	none (no result: FID counter, Neddyl block, Apaf-1 inh, UBC13 polyUb)
CN(C)CCCNc1nc(-c2ccc(Cl)cc2)nc2ccccc12	RAD54 inh 71, FID counter 54, RAD52 inh 50 | Rad54 DNA ctr inactive
COc1ccc2cc3cc(C(=O)NCCCN4CCC(C)CC4)oc3nc2c1	RAD54 inh 58 (not shown: Neddyl block, RAD52 inh) | Rad54 DNA ctr inactive
